≈ marks a conversion by molar mass, not a printed value.
Columns and labels:
[1] = cited from earlier work
[2] = cited from earlier work; remark: listed apart in the source
[3] = Solubility of celecoxib in oils and cosurfactants; type: physicochemical; conditions: thermodynamic from solid
How it was run: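 Excess solid test compound was stirred magnetically in 2 mL of each neat oil or cosurfactant at room temperature for 24 hrs, then centrifuged at 10,000 rpm for 10 mins. The supernatant was passed through a 0.45 µm membrane, diluted with methanol, and quantified by HPLC on a 5 µm C18 reversed-phase column (4.6×250 mm).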

solubility at 24 h ([3]; PEG 400, organic solvent or mixture)	solubility at 24 h ([3]; ethanol, organic solvent or mixture)	solubility at 24 h ([3]; fish oil, oil or lipid)	solubility at 24 h ([3]; glycerine, organic solvent or mixture)	solubility at 24 h ([3]; medium-chain triglycerides (MCT oil), oil or lipid)	solubility at 24 h ([3]; oleic acid, oil or lipid)	solubility at 24 h ([3]; propylene glycol (PG), organic solvent or mixture)	Compound	log partition coefficient [1]	solubility in water [2]
							CCN(CC)c1ccc2nc3c4ccccc4c(=O)cc-3oc2c1 [Nile red]	5.0	
433 ± 31.7 mg/mL (≈ 1140 mM)	79.2 ± 10.2 mg/mL (≈ 208 mM)	3.25 ± 0.16 mg/mL (≈ 8.52 mM)	0.42 ± 0.01 mg/mL (≈ 1.1 mM)	11.6 ± 3.08 mg/mL (≈ 30.5 mM)	0.73 ± 0.06 mg/mL (≈ 1.91 mM)	24.2 ± 0.99 mg/mL (≈ 63.6 mM)	Cc1ccc(-c2cc(C(F)(F)F)nn2-c2ccc(S(N)(=O)=O)cc2)cc1 [celecoxib, Celecoxib]		0.00255 to 0.00457 mg/mL

— paper PMC6503206 (International Journal of Nanomedicine, 2019)
